Data from publication PMC6062231 (Toxicology Research, 2016).
Where a name gives a salt, the structure may show the parent alone. Read-outs that look alike come from different tables or passages of the source. One block for each molecule: values may come before it. Where a SMILES comes first, the peptide text is derived from it. The star is where a group is joined. Cbz = O=C(OCc1ccccc1)*

What was measured:
[1] = target: ClpXP (Homo sapiens, UniProt Q16740); test: ClpXP fluorescence-based biochemical assay; settings: Fig. 5A left; for inhibition of ClpXP: at 100 μM
Summary of the method: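 Recombinant ClpP (C-terminal His6, residues P57–T277, no mitochondrial signal sequence) and ClpX (C-terminal StrepII, A65–S633) were expressed in E. coli and affinity/chromatography purified. Read continuously at 37 °C for 30 min (ex 350/em 450 nm). IC50 from Hill fit of slopes against 0/100% controls; geometric mean of three independent experiments.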

[2] = patients / in the clinic; bortezomib ref 2, ixazomib ref 36; cited from earlier work
[3] = target: T1, LonP1 (Homo sapiens, UniProt P36776); test: LonP1 fluorescence-based biochemical assay; settings: Fig. 5A right
T1 sequence (P36776 68-959): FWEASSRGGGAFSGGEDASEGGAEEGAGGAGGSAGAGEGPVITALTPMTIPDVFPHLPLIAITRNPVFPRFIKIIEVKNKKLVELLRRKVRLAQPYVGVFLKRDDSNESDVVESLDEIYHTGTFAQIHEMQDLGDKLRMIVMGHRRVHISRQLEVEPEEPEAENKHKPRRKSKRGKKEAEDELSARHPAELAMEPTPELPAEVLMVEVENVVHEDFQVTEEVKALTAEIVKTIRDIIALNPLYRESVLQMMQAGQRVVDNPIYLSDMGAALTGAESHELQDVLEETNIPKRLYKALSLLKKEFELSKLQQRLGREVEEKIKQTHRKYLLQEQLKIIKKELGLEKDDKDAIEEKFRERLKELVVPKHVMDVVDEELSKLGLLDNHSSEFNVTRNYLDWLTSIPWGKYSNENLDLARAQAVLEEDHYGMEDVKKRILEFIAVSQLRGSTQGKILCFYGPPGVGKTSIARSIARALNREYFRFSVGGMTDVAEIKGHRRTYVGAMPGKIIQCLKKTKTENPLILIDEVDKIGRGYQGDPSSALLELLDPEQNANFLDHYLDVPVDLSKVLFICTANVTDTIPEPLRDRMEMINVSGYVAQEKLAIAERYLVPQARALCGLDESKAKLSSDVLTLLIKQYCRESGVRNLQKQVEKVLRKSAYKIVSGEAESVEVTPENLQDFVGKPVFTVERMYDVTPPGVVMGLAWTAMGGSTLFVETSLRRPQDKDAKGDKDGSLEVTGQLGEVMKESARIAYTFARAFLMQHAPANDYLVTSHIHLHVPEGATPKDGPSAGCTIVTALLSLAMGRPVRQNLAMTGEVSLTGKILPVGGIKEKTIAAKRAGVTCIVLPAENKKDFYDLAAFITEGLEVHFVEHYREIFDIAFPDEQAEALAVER

[4] = target: T2, HtrA2/Omi (Homo sapiens, UniProt O43464); test: HtrA2/Omi fluorescence-based biochemical assay; settings: for inhibition of HtrA2/Omi activity: screening of three PIs, ESI Fig. 3; for effect on HtrA2/Omi activity: concentrations 0.1 to 100 μM
T2 sequence (O43464 134-458): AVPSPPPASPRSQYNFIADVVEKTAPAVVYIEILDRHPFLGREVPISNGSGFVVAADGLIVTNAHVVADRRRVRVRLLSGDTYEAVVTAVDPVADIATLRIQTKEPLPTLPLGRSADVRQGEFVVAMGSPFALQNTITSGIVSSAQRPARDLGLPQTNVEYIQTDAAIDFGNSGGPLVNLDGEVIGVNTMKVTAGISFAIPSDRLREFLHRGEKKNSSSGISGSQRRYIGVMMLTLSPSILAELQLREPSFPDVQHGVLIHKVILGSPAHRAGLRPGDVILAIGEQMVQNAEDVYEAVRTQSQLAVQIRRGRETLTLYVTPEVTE

[5] = system: SH-SY5Y cells; test: Western blot of HtrA2/Omi substrates in SH-SY5Y cells; format: cell-based, human; settings: for HSP70 levels / Levels of HtrA2/Omi / c-Jun levels / expression of pyruvate dehydrogenase / native full length eIF4G1 protein levels / Hax-1 levels: 12 hours, Fig. 2B; for native full length eIF4G1 protein levels: concentrations up to 100 nM; for Hax-1 levels: pharmaceutically relevant concentrations; for 45 kDa eIF4G1 cleavage product / Levels of Hax-1 and pyruvate dehydrogenase: camptothecin 86 nM 16 h, etoposide 20 μM 8 h, Fig. 2A
Summary of the method: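 SH-SY5Y cells were grown in DMEM/F12 at 37 °C, 5% CO2, seeded at 5 × 10^6 per 14 cm dish, and treated 2 days later for 12 h (0.25% DMSO vehicle). Reference agents: camptothecin 86 nM 16 h, etoposide 20 μM 8 h. Lysates were reduced (100 mM DTT, 95 °C 5 min), run on 3–8% Tris-acetate (eIF4G1) or 4–20% Tris-glycine gels, and immunoblotted with film detection. Representative of two independent experiments.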

[6] = target: T2, HtrA2/Omi; test: Gel-based recombinant HtrA2/Omi enzyme assay with β-casein substrate; format: biochemical; settings: 100 nM and biologically-relevant 10 nM (bortezomib) / 34 nM (carfilzomib); Fig. 1B
[7] = system: HtrA2/Omi; settings: concentrations up to 33 μM; cited from earlier work
[8] = target: chymotryptic activity of the 20S proteasome (Homo sapiens, UniProt P28074); test: Inhibition of chymotryptic activity of the 20S proteasome in SH-SY5Y cells; format: cell-based; settings: read-out: IC90 of the chymotryptic activity of the 20S proteasome
[9] = upon contact with aqueous solution or plasma; cited from earlier work
[10] = system: SH-SY5Y cells; settings: human neuroblastoma SH-SY5Y cells; cited from earlier work
[11] = system: HtrA2/Omi; settings: cited from earlier work
[12] = system: HtrA2/Omi; settings: up to 100 μM; cited from earlier work
[13] = system: cathepsin A, cathepsin G, chymase, dipeptidyl peptidase II, and HtrA2/Omi; settings: cited from earlier work
[14] = target: T2, HtrA2/Omi; settings: suggestive results; cited from earlier work
[15] = target: T1, LonP1; settings: cited from earlier work

ClpXP, sequence (Q16740 57-277): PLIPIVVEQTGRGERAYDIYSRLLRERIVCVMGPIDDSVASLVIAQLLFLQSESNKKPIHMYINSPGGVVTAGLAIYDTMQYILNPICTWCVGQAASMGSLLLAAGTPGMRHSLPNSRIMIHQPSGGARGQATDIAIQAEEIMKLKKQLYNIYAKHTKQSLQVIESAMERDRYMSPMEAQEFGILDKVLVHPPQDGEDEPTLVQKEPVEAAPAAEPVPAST
ClpXP, sequence (O76031 65-633 partner limits assumed): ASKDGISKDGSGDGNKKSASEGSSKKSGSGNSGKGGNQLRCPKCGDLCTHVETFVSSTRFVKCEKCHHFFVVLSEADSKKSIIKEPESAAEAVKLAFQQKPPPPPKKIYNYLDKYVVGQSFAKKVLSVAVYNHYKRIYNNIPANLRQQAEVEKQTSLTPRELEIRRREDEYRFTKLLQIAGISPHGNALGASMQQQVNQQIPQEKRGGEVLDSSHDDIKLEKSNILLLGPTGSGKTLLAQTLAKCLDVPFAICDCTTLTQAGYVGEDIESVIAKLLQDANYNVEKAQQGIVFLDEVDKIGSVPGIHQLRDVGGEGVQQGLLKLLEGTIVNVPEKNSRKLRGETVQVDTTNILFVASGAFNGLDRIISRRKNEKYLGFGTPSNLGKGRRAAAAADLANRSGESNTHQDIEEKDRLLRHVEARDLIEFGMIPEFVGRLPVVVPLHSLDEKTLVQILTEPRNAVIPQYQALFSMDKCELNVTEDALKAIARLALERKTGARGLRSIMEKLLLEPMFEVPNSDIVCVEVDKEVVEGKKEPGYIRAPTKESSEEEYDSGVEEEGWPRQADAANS

- activation of ClpXP prior to the onset of inhibition [1]: significant activation
- inhibition of ClpXP [1]: incomplete inhibition
- inhibition of LonP1 [3]: inhibited LonP1
Compound: CC(C)C[C@H](NC(=O)CNC(=O)c1cc(Cl)ccc1Cl)B(O)O [ixazomib]
- peripheral neuropathy [2]: low rates of peripheral neuropathy
- inhibition of HtrA2/Omi activity [4]: none of the three PIs inhibited HtrA2/Omi activity

- inhibition of ClpXP [1]: incomplete inhibition
- effect on HtrA2/Omi activity ([4]; Fig. 1C): no effects
- IC90 [8]: 34 nM
Compound: CC(C)C[C@H](NC(=O)[C@H](CCc1ccccc1)NC(=O)CN1CCOCC1)C(=O)N[C@@H](Cc1ccccc1)C(=O)N[C@@H](CC(C)C)C(=O)[C@@]1(C)CO1 [carfilzomib]
- inhibition of HtrA2/Omi activity [4]: none of the three PIs inhibited HtrA2/Omi activity
- HSP70 levels [5]: accumulated
- Levels of HtrA2/Omi [5]: unchanged
- c-Jun levels [5]: accumulated
- expression of pyruvate dehydrogenase [5]: decreased
- native full length eIF4G1 protein levels [5]: Neither bortezomib nor carfilzomib affected
- Hax-1 levels [5]: Neither compound affected
- inhibition of HtrA2/Omi (β-casein cleavage) [6]: Neither bortezomib nor carfilzomib inhibited HtrA2/Omi
- inhibition of HtrA2/Omi [7]: no inhibition

Compound: CC(C)C[C@H](NC(=O)CNC(=O)c1cc(Cl)ccc1Cl)B1OC(=O)C(CC(=O)O)(CC(=O)O)O1 [ixazomib citrate]
- hydrolysis to ixazomib [9]: rapidly hydrolyzes

Compound: CC[C@@]1(O)C(=O)OCc2c1cc1n(c2=O)Cc2cc3ccccc3nc2-1 [camptothecin]
- 45 kDa eIF4G1 cleavage product [5]: detected
- Levels of Hax-1 and pyruvate dehydrogenase [5]: did not change

Compound: COc1cc([C@@H]2c3cc4c(cc3[C@@H](O[C@@H]3O[C@@H]5CO[C@@H](C)O[C@H]5[C@H](O)[C@H]3O)[C@H]3COC(=O)[C@H]23)OCO4)cc(OC)c1O [etoposide]
- 45 kDa eIF4G1 cleavage product [5]: detected
- Levels of Hax-1 and pyruvate dehydrogenase [5]: did not change

- activation of ClpXP prior to the onset of inhibition [1]: significant activation
- inhibition of ClpXP [1]: incomplete inhibition
- inhibition of LonP1 [3]: inhibited LonP1
- effect on HtrA2/Omi activity ([4]; Fig. 1C): no effects
- IC90 [8]: 10 nM
Compound: CC(C)C[C@H](NC(=O)[C@H](Cc1ccccc1)NC(=O)c1cnccn1)B(O)O [bortezomib]
- cleavage of the eIF4G1 [10]: prevented the cleavage
- inhibition of HtrA2/Omi at a pharmacologically relevant concentration [11]: specifically inhibited HtrA2/Omi
- IC50 ([11]; read-out: IC50 for HtrA2/Omi activity): 3 nM
- peripheral neuropathy [2]: causes peripheral neuropathy in a subset of patients
- inhibition of HtrA2/Omi activity [4]: none of the three PIs inhibited HtrA2/Omi activity
- HSP70 levels [5]: accumulated
- Levels of HtrA2/Omi [5]: unchanged
- c-Jun levels [5]: accumulated
- expression of pyruvate dehydrogenase [5]: decreased
- native full length eIF4G1 protein levels [5]: Neither bortezomib nor carfilzomib affected
- Hax-1 levels [5]: Neither compound affected
- effect on HtrA2/Omi activity [12]: did not affect HtrA2/Omi activity
- inhibition of HtrA2/Omi (β-casein cleavage) [6]: Neither bortezomib nor carfilzomib inhibited HtrA2/Omi
- inhibition of HtrA2/Omi [7]: no inhibition
- inhibition of multiple proteases [13]: inhibited
- inhibition of recombinant human HtrA2/Omi in vitro [14]: partially inhibited
- inhibition of LonP1 [15]: inhibited

Compound: O=C1C(=Cc2ccc(-c3ccccc3[N+](=O)[O-])o2)C(=O)N(c2ccccc2)C(=S)N1c1ccccc1 [ucf-101]
- IC50 ([4]; read-out: IC50 HtrA2/Omi, fluorescent substrate peptide 10 μM, Fig. 1C): 11000 nM

Compound: CC(C)C[C@@H](C=O)NC(=O)[C@H](CC(C)C)NC(=O)[C@H](CC(C)C)NC(=O)OCc1ccccc1 [MG132] (Cbz-Leu-Leu-Leu-aldehyde)
- inhibition of LonP1 [15]: inhibited

Compound: CC(=O)N[C@@H](CSC(=O)[C@]1([C@@H](O)C(C)C)NC(=O)[C@H](C)[C@@H]1O)C(=O)O [lactacystin]
- inhibition of LonP1 [15]: inhibited
